Screens (PubChem)
Shown are actives, neighbours in structure and some others; about 2.3% of the full set was active somewhere.
OXTR potentiator – human OXTR potentiators, primary screen, fluorescence, CHO-OTR cells, Fluo-8 calcium. Oxytocin receptor (Homo sapiens), P30559. Fluo-8 calcium fluorescence, potentiator mode; 0% = oxytocin EC15, 100% = EC100. activation, % at 3 µM. 320,000 tested, 0.061% active. AID 2445, 2010;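 active = activation above that plate's cutoff, the mean activation of tested compounds plus 3 SD, cut at about 6.6% in these data, passing the limit was not always enough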;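 note: 100% uses oxytocin at 75 nM as the full agonist control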
Target sequence (P30559 whole entry, looked up): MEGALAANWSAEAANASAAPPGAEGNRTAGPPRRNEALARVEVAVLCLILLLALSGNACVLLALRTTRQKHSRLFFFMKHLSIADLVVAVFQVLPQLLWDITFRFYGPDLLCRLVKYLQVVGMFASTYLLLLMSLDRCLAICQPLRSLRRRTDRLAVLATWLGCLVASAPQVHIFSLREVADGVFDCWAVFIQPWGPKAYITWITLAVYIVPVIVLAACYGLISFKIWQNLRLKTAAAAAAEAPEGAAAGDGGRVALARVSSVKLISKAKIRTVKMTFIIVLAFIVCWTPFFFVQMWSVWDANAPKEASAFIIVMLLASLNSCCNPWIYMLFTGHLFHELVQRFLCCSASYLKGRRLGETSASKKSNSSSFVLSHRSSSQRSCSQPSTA
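Material: human OTR in CHO cells. Compound: 3.0 µM, one dose. Timing: compound 6 min at room temperature before oxytocin, 100 s read. Evaluation: % activation of max/min ratio relative to oxytocin controls. Replication: single well per compound, singlicate. Signal: Fluo-8 calcium dye fluorescence.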
TAAR1 ag – human TAAR1 agonists, primary screen, Fluo-8 calcium fluorescence, CHO RD-HGA16 cells; activation, % at 3 µM; Trace amine-associated receptor 1 (Homo sapiens), Q96RJ0; 360,000 tested, 0.99% active; AID 624467, 2012; vehicle wells 0%, saturating PEA agonist 100%;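 active = activation above the mean activation of all test compounds in the run plus 3 SD, cut at about 38% in these data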
Target sequence (Q96RJ0 whole entry, looked up): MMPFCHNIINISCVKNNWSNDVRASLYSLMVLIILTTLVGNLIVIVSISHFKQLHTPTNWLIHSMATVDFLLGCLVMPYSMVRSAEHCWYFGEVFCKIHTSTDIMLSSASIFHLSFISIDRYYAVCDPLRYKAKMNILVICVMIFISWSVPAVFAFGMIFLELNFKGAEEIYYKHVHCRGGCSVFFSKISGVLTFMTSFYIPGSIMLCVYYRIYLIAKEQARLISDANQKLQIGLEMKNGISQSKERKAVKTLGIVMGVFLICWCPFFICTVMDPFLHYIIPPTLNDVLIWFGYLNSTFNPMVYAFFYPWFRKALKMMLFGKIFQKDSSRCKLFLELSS
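Assay system: CHO-derived RD-HGA16 cells with stable Gα16 and human TAAR1; timing: 17-24 h seeding, 75 min 37 °C dye, 30 min RT; read-out: % activation from peak over basal fluorescence ratio, DMSO-to-PEA scaled; measured by: kinetic Fluo-8 calcium fluorescence; benchmarks: low control DMSO, high control PEA (EC100); doses: 3 µM single concentration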
TAAR1 antag – human TAAR1 antagonists, primary screen, Fluo-8 calcium fluorescence, CHO RD-HGA16 cells. Trace amine-associated receptor 1 (Homo sapiens), Q96RJ0. antagonist. inhibition, % at 3 µM. 360,000 tested, 1.5% active. AID 624466, 2012;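 active = inhibition above a per-plate cutoff, the mean inhibition of test compounds on that plate plus 3 SD, cut at about 49% in these data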;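 note: 0% = DMSO plus EC80 beta-PEA response and 100% = DMSO alone without agonist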
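Test system – hTAAR1-expressing CHO RD-HGA16 cells, Gα16-coupled · Reagent – β-PEA at EC80 concentration, post-compound challenge · Compound dosing – 3 µM, single point · Timing – 140 s kinetic read after compound, 140 s after agonist · Detection – Fluo-8 intracellular calcium dye fluorescence, real-time kinetic reads · Control set – DMSO and EC80 PEA controls · Repeats – n of 1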
V1R ag counter – agonists of human V1a receptor, primary screen, counter-screen for OXTR agonist project, fluorescence, CHO-V1R cells | Vasopressin V1a receptor (Homo sapiens), P37288 | Fluo-8 calcium fluorescence, agonist mode; 0% DMSO, 100% 3 nM vasopressin | activation, % at 3 µM | 320,000 tested, 0.25% active | AID 2797, 2010;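 active = activation above the mean activation of all tested compounds plus 3 SD, per screening run, cut at about 20% in these data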;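 note: signal is peak over basal fluorescence ratio across a 100 second FLIPR read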
OXTR ag – human OXTR agonists, primary screen, fluorescence, CHO-OTR cells, Fluo-8 calcium | activation, % at 3 µM | 320,000 tested, 0.32% active | AID 2435, 2010 | Fluo-8 calcium fluorescence; normalized: DMSO 0%, oxytocin 100%;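 active = activation above the mean of all tested compounds plus 3 SD, cutoff set per screening run, cut at about 20% in these data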;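 note: peak over basal fluorescence ratio from a 100 s FLIPR kinetic read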
TAAR1 ag confirm – human TAAR1 agonists, retest of hits, confirmation, Fluo-8 calcium fluorescence, CHO RD-HGA16 cells; shares compounds with TAAR1 ag; scaled: DMSO 0%, maximal phenethylamine 100%; activation, % at 3 µM; 2,400 tested, 82% active; AID 651783, 2012;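 active = activation above a cutoff set at the run's mean compound activation plus 3 SD, cut at about 39% in these data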
Ga16 ag counter – nonselective calcium mobilization agonists, CHO-Ga16 cells, counter-screen for hTAAR1 agonist project, cell-based, fluorescence, CHO-Ga16 parental line; shares compounds with TAAR1 ag; Fluo-8 calcium fluorescence; normalized to maximal ATP response, DMSO zero; activation, % at 3 µM; 2,400 tested, 50% active;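 active = activation above the run cutoff, the mean activation over all tested wells plus 3 SD, cut at about 12% in these data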;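 note: 0% = DMSO wells and 100% = maximal ATP response on the peak over basal ratio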
TAAR1 desens – TAAR1 desensitization by agonist hits, confirmation, counter-screen for TAAR1 agonist project, cell-based, fluorescence, tachyphylaxis. shares compounds with TAAR1 ag. CHO RD-HGA16 hTAAR1, Fluo-8 calcium, beta-PEA response inhibition. AID 651951, 2012. 2,400 tested, 46% active. inhibition, % at 3 µM;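 active = inhibition above the run cutoff, the mean inhibition of all test compounds plus 3 SD, cut at about 49% in these data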;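 note: beta-PEA stimulus applied at its EC80; loss of beta-PEA calcium signal after compound pretreatment read as receptor desensitization; 0% = DMSO with beta-PEA at EC80 and 100% = DMSO alone without agonist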
Ga16 antag count – inhibition of ATP-evoked calcium response in CHO-Ga16 cells, counter-screen for TAAR1 agonist project, cell-based, fluorescence. shares compounds with TAAR1 ag. CHO-Ga16 ATP-induced calcium, Fluo-8 fluorescence. inhibition, % at 3 µM. 2,400 tested, 39% active;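 active = inhibition above the plate's mean compound inhibition plus 3 SD, computed per plate, cut at about 22% in these data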;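 note: 0% = EC80 ATP with DMSO and 100% = DMSO wells without ATP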
Numbers without * were called inactive; nt = no result given.

SMILES	OXTR potentiator	TAAR1 ag	TAAR1 antag	V1R ag counter	OXTR ag	TAAR1 ag confirm	Ga16 ag counter	TAAR1 desens	Ga16 antag count
Cc1onc(-c2ccccc2)c1C(=O)NNC(=S)NC(=O)c1ccc2c(c1)OCO2	-19	89*	46	53*	27*	95*	81*	52*	38*
COC(=O)C1=C(C)N(Cc2cccc(C(F)(F)F)c2)C(=NCc2cccc(C(F)(F)F)c2)NC1c1ccc(Cl)cc1 (centres undefined)	nt	11	6	nt	nt	nt	nt	nt	nt
COc1cc(C(c2nnnn2C2CCCC2)N2CCc3ccccc3C2)ccc1O (centres undefined)	-14	85*	100*	0	0	91*	0	97*	7
COc1ccccc1CCNC(=O)C(=O)NCC1OCCN1S(=O)(=O)c1ccccc1 (centres undefined)	-5	47*	5	0	-1	69*	1	34	5
CN1CCc2c(c3ccccc3n2C)C1	-9	55*	14	1	1	81*	0	37	6
COC(=O)[C@]12CCCCC=C1N(Cc1ccc3c(c1)OCO3)C(=O)[C@H](CC(=O)NCCC(C)C)C2	nt	17	45	nt	nt	nt	nt	nt	nt
CCOC(=O)c1c(C)[nH]c(C(=O)COC(=O)c2cnccn2)c1C	0	74*	13	1	0	0	2	7	13
CS(=O)(=O)N1CCCC(C(=O)Nc2c(F)cccc2F)C1 (centres undefined)	-2	9	5	0	1	nt	nt	nt	nt
COc1cc(/C=C/C(=O)OCC(=O)Nc2ccc([N+](=O)[O-])cc2)ccc1O	-8	72*	46	30*	21*	77*	43*	58*	39*
FC(F)(F)c1cc(CCN2CCNC[C@@H]2c2ccccc2)cc(C(F)(F)F)c1	-3	45*	27	5	7	34	7	5	13
O=C1CC(O)(C(F)(F)F)Oc2c1ccc1ccccc21 (centres undefined)	-15	76*	46	4	17	75*	70*	46	39*
CC(C)Cn1nc(NS(=O)(=O)c2cccc3nonc23)c2cc3ccccc3nc21	2	-4	-8	2	0	nt	nt	nt	nt
Cc1cccc(NC(=O)COC(=O)c2nn(C)c(=O)c3ccccc23)c1C	-6	3	-13	1	0	nt	nt	nt	nt
COC(=O)c1cc2c(c3c4cc(C)ccc4n(S(=O)(=O)c4ccc(C)cc4)c13)C(=O)N(Cc1ccc(N(C)C)cc1)C2	nt	-2	-4	nt	nt	nt	nt	nt	nt
COc1cc(/C=C2/SC(=S)N(Cc3ccccc3)C2=O)cc(Cl)c1O	-23	103*	89*	65*	70*	182*	198*	101*	100*
CCn1nc(C)c(/C=N/NC(=O)Cn2cncn2)c1C	-3	9	8	1	0	nt	nt	nt	nt
Cc1ccc(C(=O)CCC(=O)OCC(=O)N2c3ccccc3NC(=O)C2(C)C)cc1	nt	6	44	nt	nt	nt	nt	nt	nt
O=C(O)/C=C\C(=O)Nc1ccccc1C(=O)N1CCC(O)(c2ccc(Cl)cc2)CC1	nt	5	-7	nt	nt	nt	nt	nt	nt
Cc1ccc(CNc2nc3c([nH]2)c(=O)n(C)c(=O)n3C)cc1	-18	12	-28	0	-1	nt	nt	nt	nt
Cn1c(=O)cc(NCCc2ccccc2)[nH]c1=O	-2	69*	17	1	0	74*	1	45	7
CCN1CCN(c2oc(-c3ccccc3)nc2S(=O)(=O)c2ccc(C)cc2)CC1	nt	1	-12	nt	nt	nt	nt	nt	nt
O=C1CC(O)C(Cc2ccccc2)N1 (centres undefined)	nt	2	-19	nt	nt	nt	nt	nt	nt
COC(=O)c1ccc(OCC(O)CN2C(=O)c3ccccc3C2=O)cc1 (centres undefined)	-2	3	-6	2	0	nt	nt	nt	nt
Cc1nonc1C(=O)N1CCCC(N2CCN(c3ccc(F)cc3)CC2)C1 (centres undefined)	nt	5	14	nt	nt	nt	nt	nt	nt
Cn1c(=O)c2[nH]c(Nc3ccccc3)nc2n(C)c1=O	-10	74*	33	1	2	71*	4	61*	8
SMILES	OXTR potentiator	TAAR1 ag	TAAR1 antag	V1R ag counter	OXTR ag	TAAR1 ag confirm	Ga16 ag counter	TAAR1 desens	Ga16 antag count
CCCN1CNC(=S)N(c2cc(C)ccc2C)C1	0	2	-3	1	1	nt	nt	nt	nt
OC(c1ccccc1)(C1CCCCC1)C(CN1CCOCC1)c1ccccc1 (centres undefined)	4	52*	3	-1	1	59*	33*	29	8
O=C(NCCCN1CCCC1=O)c1cc(-c2ccc(F)cc2)nc2ccccc12	-6	10	33	0	-1	nt	nt	nt	nt
COc1ccc(NC(=O)CN2C(=O)NC(C)(c3ccc(C)cc3)C2=O)cn1 (centres undefined)	1	5	6	4	4	nt	nt	nt	nt
CC(C)C(NS(=O)(=O)c1ccc2c(c1)oc(=O)n2C)C(=O)N1CCN(Cc2ccccc2)CC1 (centres undefined)	-3	0	7	-1	-1	nt	nt	nt	nt
O=C(c1ccccc1)c1ccc(OCC(O)CNCc2cccc(Cl)c2)cc1 (centres undefined)	nt	58*	7	nt	nt	95*	43*	60*	40*
O=C(NCCc1ccccc1)C(=O)NCC1CCCN1S(=O)(=O)c1cccs1 (centres undefined)	-16	89*	69*	1	-1	98*	9	95*	27*
Nc1c(CNCc2nnn(Cc3ccccc3)c2N)nnn1Cc1ccccc1	nt	0	-9	nt	nt	nt	nt	nt	nt
CCOCCCNc1ccc(N2C(=O)C3CCCCC3C2=O)cc1[N+](=O)[O-] (centres undefined)	-1	44*	-5	3	1	5	4	5	11
O=C(NCC1CCCO1)c1ccc(NC(=O)c2ccc(Br)cc2)cc1 (centres undefined)	-6	78*	-31	2	0	95*	8	71*	7
CC1(C)CC(=O)/C(=C(/O)Cc2ccccc2)C(=NCCc2ccccc2)C1	-2	56*	-3	-1	-2	71*	0	47	2
